Activity calls are given as the source filed them.
What was measured:
MCF7 [1] = experiment: Antiproliferative activity against human MCF7 cells at 4 uM after 14 days by coomassie staining; assay type: functional, cell-based
Outline: (§1)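 Retrovirally transduced shRNA (GFP control, p53, or two independent 53BP1 hairpins in pRETROSUPER); cells grown in DMEM with 10% fetal calf serum at 37 °C, 5% CO2; left untreated or given 4 µM nutlin-3 for 14 days; cell density shown by Coomassie staining, morphology inspected.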

MCF7 [2] = experiment: Induction of cell cycle arrest in human MCF7 cells transfected with 53BP1-targeting iRNA-based shRNA at 4 uM after 48 hrs by BrdU incorporation assay
MCF7 [3] = experiment: Antiproliferative activity against human MCF7 cells assessed as appearance of flattened phenotype at 4 uM after 14 days by coomassie staining; assay type: functional, cell-based; outline: as §1
MCF7 [4] = experiment: Antiproliferative activity against human MCF7 cells transfected with p53-targeting iRNA-based shRNA assessed as effect on cellular morphology at 4 uM after 14 days by coomassie staining; assay type: functional, cell-based; outline: as §1
MCF7 [5] = experiment: Induction of CDKN1A gene expression in human MCF7 cells transfected with 53BP1-targeting iRNA-based shRNA by Western blot analysis; assay type: functional, cell-based
Outline: (§2)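 MCF-7 expressing GFP control shRNA or either of two 53BP1 shRNAs; lysates immunoblotted for 53BP1, p53 (DO-1), p21 (C19) and MDM2 (2A10, SMP14) after SDS-PAGE transfer to nitrocellulose.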

MCF7 [6] = experiment: Induction of apoptosis in human MCF7 cells co-transfected with 53BP1-targeting iRNA-based shRNA at 4 uM after 14 days by BrdU incorporation assay; assay type: functional, cell-based
MCF7 [7] = experiment: Induction of apoptosis in human MCF7 cells transfected with p53-targeting iRNA-based shRNA at 4 uM after 14 days by BrdU incorporation assay; assay type: functional, cell-based
MCF7 [8] = experiment: Induction of cell cycle arrest in human MCF7 cells p53-targeting iRNA-based shRNA assessed as accumulation at S phase at 4 uM after 48 hrs by BrdU incorporation assay; assay type: functional
Outline: (§3)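 MCF-7 carrying shRNA against GFP (control), p53 or 53BP1, untreated or given 4 µM nutlin-3 for 48 h; 10 µM BrdU pulse 30 min before harvest; ethanol fixation, HCl-Triton permeabilization, borate neutralization; anti-BrdU plus FITC secondary, propidium iodide with RNase; 10,000 cells per sample by flow cytometry; S-phase percentage = BrdU-positive fraction.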

MCF7 [9] = experiment: Induction of p53 accumulation in human MCF7 cells after 18 hrs by Western blot analysis in presence of 2.5 mM caffeine; assay type: functional, cell-based
Outline: (§4)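 MCF-7 pretreated 12 h with 2.5 mM caffeine (or not), then exposed to increasing nutlin-3 concentrations for 18 h; lysates run on SDS-PAGE, blotted to nitrocellulose and probed for p53 (DO-1) and p21 (C19).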

MCF7 [10] = experiment: Induction of p53 expression in human MCF7 cells transfected with 53BP1-targeting iRNA-based shRNA by Western blot analysis; assay type: functional, cell-based; outline: as §2
MCF7 [11] = experiment: Induction of p53 expression in human MCF7 cells assessed as increase in p21CIP1 level after 18 hrs by Western blot method in presence of 2.5 mM caffeine; assay type: functional, cell-based; outline: as §4
BJ [12] = experiment: Induction of p21CIP1 expression in irradiated human BJ cells at 3 uM by Western blot analysis; assay type: functional, cell-based
Outline: (§5)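 Normal BJ fibroblasts, with or without 2 Gy irradiation, treated with increasing nutlin-3 concentrations; SDS-PAGE and nitrocellulose immunoblot for p53 stabilization and p21 induction.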

MCF7 [13] = experiment: Induction of cell cycle arrest in human MCF7 cells 53BP1-targeting iRNA-based shRNA assessed as accumulation at S phase at 4 uM after 48 hrs by BrdU incorporation assay; assay type: functional; outline: as §3
MCF7 [14] = experiment: Induction of cell cycle arrest in human MCF7 cells transfected with p53-targeting iRNA-based shRNA at 4 uM after 14 days by BrdU incorporation assay; assay type: functional
BJ [15] = experiment: Induction of p21 expression in irradiated human BJ cells at 3 uM by Western blot analysis; assay type: functional, cell-based; outline: as §5
A549 = experiment: Antiproliferative activity against human A549 cells transfected with 53BP1-targeting iRNA-based shRNA assessed as effect on cellular morphology at 4 uM after 14 days by coomassie staining; assay type: functional, cell-based; outline: as §1
MCF7 [16] = experiment: Induction of cell cycle arrest in human MCF7 cells transfected hnRNPK-targeting iRNA-based shRNA at 4 uM after 14 days by BrdU incorporation assay; assay type: functional
MCF7 [17] = experiment: Induction of p53 expression in human MCF7 cells by Western blot analysis; assay type: functional, cell-based; outline: as §2
MCF7 [18] = experiment: Antiproliferative activity against human MCF7 cells transfected with 53BP1-targeting iRNA-based shRNA assessed as effect on cellular morphology at 4 uM after 14 days by coomassie staining; assay type: functional, cell-based; outline: as §1

Measured: Activity

COc1ccc(C2=N[C@@H](c3ccc(Cl)cc3)[C@@H](c3ccc(Cl)cc3)N2C(=O)N2CCNC(=O)C2)c(OC(C)C)c1 [NUTLIN-3]
29%: MCF7 [8]
17%: MCF7 [13]
inactive: MCF7 [4] | MCF7 [5] | MCF7 [6] | MCF7 [7] | MCF7 [11] | A549 | MCF7 [18]
active: all other assays above

From ChEMBL document CHEMBL1221179, “An shRNA barcode screen provides insight into cancer cell vulnerability to MDM2 inhibitors” (2006)
